# Screening results (PubChem)
# Shown are actives, neighbours in structure and some others; about 1.3% of the full set was active somewhere.
# NTR1 agonist – agonists of human NTR1, primary screen, imaging, U2OS cells, beta-arrestin-GFP, high content; 330,000 tested, 0.17% active; Neurotensin receptor type 1 (Homo sapiens), P30989; activation, % at 20 µM; AID 493036, 2011; NTR1-U2OS beta-arrestin-GFP spot imaging, agonist mode;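 active = activation at or above 40% of the spot to cytoplasm intensity ratio, with at least 20 cells analyzed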;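 also: 0% = DMSO without peptide and 100% = 100 nM NTR1 peptide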
# Arr AP2 block – inhibitors of beta-arrestin/AP2 binding, primary screen, biochemical, GPCR trafficking, flow cytometry | beta-arrestin 1 C-terminal peptide binding to AP2 beta2-adaptin appendage (human) | FITC-arrestin peptide / GST-AP2 beads; AP2 beta2 appendage carries R879A mutation | inhibition, % at 10 µM | 340,000 tested, 0.31% active | AID 504490, 2011;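 active = inhibition above a set limit, near 3 SD of compounds lacking own fluorescence, cut at about 54% in these data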;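 also: plate controls were DMSO wells for no effect and 5 µM unlabelled arrestin peptide for full effect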
#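 System: GST-AP2 R879A glutathione beads; medium: PBS, Tween 20 0.05%, BSA 0.1%; reagent: fluorescein-tagged arrestin peptide at 50 nM final; schedule: pre-incubation 12 min, peptide binding 1 h, room temperature; detection: flow cytometry, FL1 (488/535 nm); read-out: inhibition as reduced fluorescein signal on beads, percent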
# PLC-beta3 inh – human PLC-beta3 inhibitors, primary screen, biochemical, fluorescence | Purified PLC-beta3, fluorogenic substrate | inhibition, % at 12.2 µM | AID 720704, 2013 | 370,000 tested, 0.18% active | 1-phosphatidylinositol 4,5-bisphosphate phosphodiesterase beta-3 (Homo sapiens), Q01970; in the data active = inhibition above about 11%;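 also: 0% = median of compound wells on plate and 100% = full blocker control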
# PLCg1 inh – PLC-gamma1 enzyme inhibitors, primary screen, biochemical, fluorescence, purified enzyme | 1-phosphatidylinositol 4,5-bisphosphate phosphodiesterase gamma-1 (Homo sapiens), P19174 | fluorogenic substrate | inhibition, % at 12.2 µM | 370,000 tested, 0.84% active | AID 720700, 2013
# PLCg1 ctr – PLC-gamma1 enzyme inhibitors, counter-screen for PLC-beta3 inhibitor project, biochemical, fluorescence; shares compounds with PLCg1 inh; purified PLC-gamma1, fluorogenic substrate; 3,300 tested, 3.1% active; AID 743258, 2014; inhibition, % at 12.3 µM
# PLCbeta3 conf – PLC-beta3 inhibitor confirmation, biochemical, fluorescence, purified enzyme; inhibition, % at 12.3 µM; 3,300 tested, 1% active; fluorogenic substrate fluorescence; shares compounds with PLCg1 inh; in the data active = inhibition above about 11%
# * marks the source's active call; other numbers are inactive results; . = no result shown. Rule as the data show it, unless noted: active = inhibition above about 9.5%; inactive = the rest.
SMILES,NTR1 agonist,Arr AP2 block,PLC-beta3 inh,PLCg1 inh,PLCg1 ctr,PLCbeta3 conf
COc1ccccc1NS(=O)(=O)c1ccc(NN=C2CCCCC2)c([N+](=O)[O-])c1,13,-10,7,11*,5,6
CC(/C=C/C(=O)c1ccc(C)cc1)=C\c1ccccc1,3,-4,8,10*,-2,-3
CC(=O)c1c(C)nn(C(=O)N2CCOCC2)c1C,0,-8,15*,8,-7,-4
COC(=O)[C@]12C[C@H](CC(=O)NCCc3ccccc3OC)C(=O)N(Cc3ccc(Cl)cc3Cl)C1=C[C@H](C(C)(C)C)O[C@@H]2C,.,.,4,-2,.,.
C[C@H]1CCC(=O)N([C@H](COc2ccccc2)Cc2ccccc2)CC1,2,20,2,11*,-9,-3
Cc1ccc(S(=O)(=O)CCc2nc3ccccc3[nH]2)cc1,-1,-19,-6,6,.,.
O=C(NCc1n[nH]c(=S)n1-c1cccc(C(F)(F)F)c1)c1ccc(S(=O)(=O)N2CCCCC2)cc1,1,-5,3,12*,1,-4
CC1CCC(C(C)C)C(OCC(O)C[N+]2(C)CCCCC2)C1 (stereo not drawn),0,35,0,11*,-3,-1
O=S(=O)([N-]c1nc2ccccc2nc1-[n+]1ccccc1)c1ccc(F)cc1,5,27,-2,11*,-7,-7
COc1ccc(S(=O)(=O)NCC2CCC(C(=O)NCc3ccc(F)cc3)CC2)cc1 (stereo not drawn),1,-19,-6,1,.,.
CCOC(=O)N1CCN(C(=O)C[C@H]2C[C@@]3(C(=O)OC)C(=C[C@H](COCc4ccccc4)O[C@@H]3C)N(CCc3ccc(OC)c(OC)c3)C2=O)CC1,.,.,2,-1,.,.
CC[C@H](CCCc1ccccc1OC)CCS(=O)(=O)N(C)C,.,.,-5,-4,.,.
CCC/C(O)=C1\C(=O)CCCC1=NC(C)C(=O)O (stereo not drawn),1,9,7,9.8*,-8,-2
Cc1cnnc2c1-c1no[n+]([O-])c1CC2,0,25,9,13*,0,2
COC(=O)C[C@@H]1CC[C@@H]2[C@@H](COc3ccc(NC(C)=O)cc3C(=O)N2C)O1,.,.,0,3,.,.
O=C(Nc1ccc(Br)cc1)c1cnccn1,0,10,-2,-3,.,.
C/C=C/C(=O)N1CCc2cc(S(=O)(=O)N(C)Cc3ccco3)ccc21,.,.,3,4,.,.
COc1ccc(S(=O)(=O)Nc2c(F)cccc2F)cc1,-1,36,5,14*,-2,-1
Cc1ccc(NC(=O)C[n+]2cc(-c3ccccc3)n3c2CCC3)cc1,-1,3,-5,0,.,.
C/C(=N\Nc1nc(-c2cc(C)ccc2C)cs1)c1cc2ccccc2oc1=O,0,6,4,10*,-19,-20
Cc1ccc(-c2c[n+](CC(=O)Nc3nc(-c4ccccc4)cs3)c3n2CCC3)cc1,0,-11,11*,12*,4,3
COc1ccc(S(=O)(=O)N2c3ccc(F)cc3CCC2C)cc1 (stereo not drawn),2,-3,-3,1,.,.
COc1ccc(/C=N/NC(=O)C(=O)N2CCN(c3ccccc3OC)CC2)cc1,2,-1,-1,12*,-5,-2
COc1ccccc1NC(=O)COc1ccc(/C=N/NC(=O)CSCc2ccc(Cl)cc2)cc1,4,-4,10,9.5*,3,5
Cc1ccc(C)c(NC(=O)CN(C)C(=O)Cc2ccc(Cl)cc2Cl)c1,-2,19,-6,-3,.,.
O=c1c2cc(Br)ccc2nc2n1CCCCC2,2,8,.,.,.,.
Cc1c(C(=O)NCc2ccccn2)oc2ccc(S(=O)(=O)N3CCC4(CC3)OCCO4)cc12,0,53,0,0,.,.
COc1ccc(CCNC(=O)c2cccc(Br)c2)cc1OC,0,-2,2,11*,-3,0
